High-throughput results as filed in PubChem.
HTR1E agonist: 5-HT1E receptor agonists, primary screen, cell-based, HTS; 5-hydroxytryptamine receptor 1E (Homo sapiens), P28566; CHO 5-HT1E Ga15 NFAT-bla reporter, FRET; 0% DMSO wells, 100% control agonist wells; activation, % at 6 µM; 65,000 compounds, 0.69% hits;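 active means activation above a set limit, the screen-wide mean activation plus 3 SD, cut at about 8.5% in these data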;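 further: 100% = positive control agonist at 1 µM giving full maximal response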
Target sequence (P28566 whole entry, looked up): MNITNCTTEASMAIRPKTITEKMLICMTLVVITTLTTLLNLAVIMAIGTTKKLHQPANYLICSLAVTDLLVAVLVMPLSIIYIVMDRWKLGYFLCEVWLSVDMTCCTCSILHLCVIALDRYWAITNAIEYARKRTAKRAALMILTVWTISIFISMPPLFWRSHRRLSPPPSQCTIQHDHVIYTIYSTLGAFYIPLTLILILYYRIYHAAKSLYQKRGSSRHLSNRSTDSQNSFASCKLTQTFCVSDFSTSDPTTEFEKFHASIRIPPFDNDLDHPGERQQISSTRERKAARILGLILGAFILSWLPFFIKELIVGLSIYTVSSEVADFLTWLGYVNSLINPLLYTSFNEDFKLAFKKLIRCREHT
5HT1E antag: 5-HT1E receptor antagonists, primary screen, cell-based, HTS. CHO 5-HT1E Ga15 NFAT-bla reporter, FRET, antagonist. 65,000 compounds, 0.99% hits. inhibition, % at 6 µM. 5-hydroxytryptamine receptor 1E (Homo sapiens), P28566;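 active means inhibition above a set limit, the mean inhibition across every tested compound plus 3 SD, cut at about 29% in these data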;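 further: signal is the 460 over 535 nm emission ratio of beta-lactamase substrate; 0% = agonist plus DMSO wells and 100% = wells without agonist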
HEK293 NFkB inh: inhibitors of PMA/ionomycin-induced NF-kB reporter, primary screen, antigen receptor NF-kB inhibitor project, cell-based, HEK-293 luciferase reporter, luminescence | HEK-293 NF-kB luciferase reporter | inhibition, % at 3 µM | 62,000 compounds, 0.21% hits;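 active means inhibition above the mean of all tested compounds plus 3 SD, cut at about 40% in these data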;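 further: 0% = stimulated DMSO wells and 100% = 10 µM reference inhibitor 5653914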
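System – HEK-293 cells with stable firefly luciferase reporter driven by four HIV NF-kB elements · Doses – one dose, 3 µM · Schedule – 1 h compound pre-incubation, 16 h PMA/ionomycin at 37 °C · Technique – luminescence from luciferase substrate reagent · Measure – percent inhibition normalized per plate to DMSO and reference-inhibitor controls · Replicates – tested once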
5HT1a ag: human 5-HT1a receptor agonists, primary screen, cell-based, CHO, Ga15 NFAT-bla reporter | 5-hydroxytryptamine receptor 1A (Homo sapiens), P08908 | CHO 5-HT1a Ga15 NFAT-bla reporter, FRET ratio; 0% basal, 100% maximal reference agonist | activation, % at 10 µM | 65,000 compounds, 0.56% hits | AID 567, 2006;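 active means activation above the screen-wide mean activation plus 3 SD, cut at about 19% in these data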;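 further: 0% = DMSO wells and 100% = 5-CT at EC100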
Jurkat viability: cytotoxicity toward Jurkat T cells, primary screen, cytotoxicity control, cell-based, Jurkat E6.1, 60K MLSMR library. AID 463, 2006. 56,000 compounds, 1.2% hits. inhibition, % at 4 µM. Jurkat E6.1 viability, ATP luminescence, 48 h;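 active means inhibition above the mean inhibition of all tested compounds plus 3 SD, cut at about 28% in these data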
5-HT1A blocker: human 5-HT1a receptor antagonists, primary screen, cell-based, CHO, Ga15 NFAT-bla reporter. 5-hydroxytryptamine receptor 1A (Homo sapiens), P08908. inhibition, % at 10 µM. 62,000 compounds, 0.68% hits. CHO 5-HT1a Ga15 NFAT-bla reporter, antagonist mode. AID 612, 2007;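 active means inhibition above the mean of all tested compounds plus 3 SD, cut at about 43% in these data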;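 further: receptor stimulated by 5-CT agonist at 100 nM near EC80; beta-lactamase reporter measured by ratiometric fluorescence of a cleavable substrate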
Active calls of the source: *; . = not tested or not shown. Rows were chosen to be rich in hits. Some 3.3% of all compounds tested hit in one or more screens of this group.

SMILES | HTR1E agonist | 5HT1E antag | HEK293 NFkB inh | 5HT1a ag | Jurkat viability | 5-HT1A blocker
O=C(CN1CCN(C(c2ccccc2)c2ccccc2)CC1)NC(=O)NCc1ccco1 | 1 | -6 | 16 | 0 | -1 | 8
Nc1nonc1-c1nc2ccccc2n1CC(=O)N1CCCCC1 | 0 | 5 | 12 | 0 | 2 | 7
COc1ccccc1N1CCN(Cc2cc(Br)c(O)c3ncccc23)CC1 | 14* | 38* | 7 | -4 | 61* | 65*
COc1ccc(OC)c(Nc2cc(C)nc3ccccc23)c1 | -1 | 1 | 15 | 0 | 19 | 18
Cc1ccc2[nH]c(-c3ccccc3)cc(=O)c2c1 | 0 | 70* | 18 | -4 | 98* | 35
CCN1C2=NCCCN2c2cc(C)c(C)cc21 | 0 | -4 | 15 | -1 | 2 | 11
CCOC(=O)CSC1=C(C#N)C(C)C2=C(CCCC2=O)N1 (configuration not stated) | 0 | 4 | 21 | -2 | 10 | 12
Cc1ccccc1S(=O)(=O)Cc1ccc(C(=O)N2CC(C)CC(C)C2)o1 (configuration not stated) | 1 | -2 | 20 | -1 | 2 | -1
Cc1cccc(-n2ncc3c(NCc4cccs4)ncnc32)c1 | -1 | 19 | -13 | -1 | 13 | -5
CC1=C(C(=O)OCC2CCCO2)C(c2ccncc2)C2=C(CC(C)(C)CC2=O)N1 (configuration not stated) | 1 | 1 | -7 | 1 | -8 | -2
Cc1ccc(CCNC(=O)c2coc3nc4ccccc4nc23)cc1 | 13* | -3 | -2 | 3 | 8 | -17
CCOC(=O)N1CCN(Cc2nc(N)nc(Nc3ccc(Oc4ccccc4)cc3)n2)CC1 | 1 | 5 | 7 | 1 | 17 | -8
CN=c1oc2ccc(Cl)cc2cc1C(N)=O | 9.8* | -1 | 8 | -2 | 2 | 15
O=C1CN(C(=O)COC(=O)c2ccccc2NC(=O)c2ccco2)c2ccccc2N1 | 0 | 10 | 9 | -2 | -2 | 13
Cc1c(-c2ccccc2)nc(N)c(C#N)c1-c1ccco1 | 0 | 31* | 10 | 17 | 1 | -2
CCC(=O)N1CCN(c2ccccc2NC(=O)COc2ccccc2Cl)CC1 | 0 | 16 | 12 | -2 | 8 | 27
COc1ccccc1NC(=O)C(C)NS(=O)(=O)c1ccccc1 (configuration not stated) | -1 | 6 | 6 | -1 | -1 | -5
Cc1ccc(-c2nnc3n2N=C(c2ccccc2Br)CS3)cc1 | 0 | 32* | 16 | -1 | 3 | 14
COc1ccc(C(=O)CSc2nnc(CNc3nc(-c4ccccc4)cs3)n2C)cc1 | 1 | -9 | -5 | 0 | 10 | -5
COc1cc(CN2CCN(c3cccc(C)c3C)CC2)cc(Br)c1O | 36* | 2 | 7 | 1 | -3 | 10
N#Cc1c(-c2ccco2)cc(-c2cccnc2)nc1N | 0 | 38* | 9 | 0 | 0 | 0
CCCc1nnc2n1N=C(c1ccc(OC)c(OC)c1)CS2 | 0 | 63* | 26 | 0 | -4 | 22
O=C(O)C1CCCN1S(=O)(=O)c1ccc2ccccc2c1 (configuration not stated) | 0 | -9 | 16 | -1 | . | -3
COC(=O)c1ccc(NC(=O)CCn2cccc2)cc1 | 9.6* | -6 | 3 | -2 | -9 | 4
COc1c(Cl)ccc(Cl)c1C(=O)OCC(=O)O | 0 | 13 | -4 | 0 | -4 | -6
SMILES | HTR1E agonist | 5HT1E antag | HEK293 NFkB inh | 5HT1a ag | Jurkat viability | 5-HT1A blocker
COc1ccc(C(=O)N2c3ccc(F)cc3CCC2C)cc1OC (configuration not stated) | 0 | -10 | 12 | -2 | -1 | -4
Cc1ccccc1S(=O)(=O)Cc1ccc(C(=O)N2CCN(c3cccc(C)c3C)CC2)o1 | 32* | 22 | 28 | 2 | 93* | 16
Cn1c(=O)n(C)c2cc(NS(=O)(=O)c3ccc4c(c3)CCCC4)ccc21 | 0 | 14 | 9 | -3 | 39* | -17
Cc1ccc(O)c(-c2cc(-c3ccccc3C)[nH]n2)c1 | 2 | -1 | -4 | -1 | 0 | 44*
COc1ccc(Cn2nnnc2C(c2cccs2)N2CCN(c3ccccc3)CC2)cc1 (configuration not stated) | 0 | 7 | 8 | -1 | 10 | 44*
c1ccc(-c2csc3nnc(SCc4ccc5c(c4)OCO5)n23)cc1 | 1 | 29* | 24 | -3 | 4 | 2
Cn1c(C(=O)NCCCN2CCN(c3ccc(F)cc3)CC2)cc2c(=O)n(C)c3ccccc3c21 | 1 | 2 | 11 | 14 | 1 | 65*
CCCC12CN3CC(CCC)(CN(C1)C3C(O)C(O)C(O)CO)C2=O (configuration not stated) | -1 | -5 | 14 | -3 | 6 | 0
COc1ccccc1N1CCN(C(=O)C2c3ccccc3Oc3ccccc32)CC1 | -1 | 42* | 20 | -3 | 70* | 55*
N#CCSc1nnc(COc2ccc3ccccc3c2)o1 | 0 | -1 | 10 | -2 | 2 | -7
COc1ccc(CNC(=O)CSc2nnnn2-c2ccc(O)cc2)cc1 | 0 | -7 | 12 | -1 | . | 2
CCOc1ccc(C2=Nn3c(nnc3-c3cccnc3)SC2)cc1 | 0 | -21 | . | -1 | . | .
CCCN1C(=O)c2ccccc2NC1c1ccc(OC)cc1OC (configuration not stated) | -1 | -5 | 20 | -3 | 0 | -8
CC(C)COC(=O)NCCOC(=O)Nc1cccc(Cl)c1 | 0 | -2 | 12 | -3 | 0 | 6
CCOC(=O)C1=C(N)OC2=C(C(=O)CCC2)C1c1ccccc1OCC (configuration not stated) | 0 | 9 | 2 | -2 | 4 | 12
Clc1ccc(Cc2nn3c(Cn4nnc5ccccc54)nnc3s2)cc1 | 0 | 5 | 3 | 0 | 3 | 8
CC(=O)Nc1cc(OC(C)=O)c2nonc2c1OC(C)=O | 1 | 103* | -2 | 7 | 18 | 78*
CCOC(=O)C1CCCN(C(=O)c2cc3c(-c4cccc(OC)c4)nn(C)c3s2)C1 (configuration not stated) | 1 | 26 | 7 | -2 | 79* | 16
Oc1ccc(CNc2ccccc2F)c2cccnc12 | 0 | -2 | 6 | -3 | 3 | -18
CN(c1ccccc1)C(c1ccc(F)cc1)c1nnnn1C1CCCC1 (configuration not stated) | -1 | 11 | 2 | 0 | 5 | 27
COc1ccccc1NCCC(=O)OCC(=O)Nc1ccc(Cl)cn1 | 0 | 2 | 6 | -2 | 0 | -8
